Most compounds without a hit are left out; they make up all but 5.7% or so of the library.
Calb FLC: C. albicans growth modulation with fluconazole; C. albicans CaCi-2 (fluconazole-resistant clinical isolate) + fluconazole, Alamar Blue growth, 48 h; growth inhibition, % (test concentration not listed); 300,000 tested, 0.57% active; AID 1979;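 active = growth inhibition above about 58% in most replicates, limit read from the data, passing the limit was not always enough; inconclusive = exactly half the replicates above a set limit; inactive = most replicates below a set limit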;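 also: all wells also contain fluconazole at 8 µg/ml as a sub-toxic cotreatment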
CSC inhib: blocks cancer stem cells. inhibition, % at 7.5 µM. cancer stem cell-like cells viability, luminescence. 300,000 tested, 1.1% active; in the data active = inhibition above about 75%; inconclusive = no clear call, values can overlap the other calls; tested in HMLE shEcad cells
SKKanGAS inh: blocks kanamycin growth of S. pyogenes SKKanGAS strain. BacTiter-Glo, 6 h. inhibition, % at 7.5 µM. 300,000 tested, 1.3% active;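 active = mean replicate score, as percent of positive control median, at least 50; inconclusive = mean below 50 but one replicate at or above 50; inactive = mean and every replicate below 50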;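 also: strain carries kanamycin resistance gene driven by streptokinase promoter and grows in 40 µg/ml kanamycin; loss of luminescence reflects streptokinase promoter inhibition or plain growth inhibition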
T cruzi inh: blocks replication of Trypanosoma cruzi. T. cruzi beta-gal in NIH3T3, luminescence, 90 h. inhibition, % (test concentration not listed). 300,000 tested, 1.4% active;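 active = mean inhibition across valid replicates above about 55%, limit read from the data; inconclusive = mean below that limit but half or more replicates reach it; inactive = mean below it, under half of replicates reach it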;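 also: signal also drops with host cell toxicity which is not excluded here; higher percent means less beta-gal luminescence so fewer parasites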
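System: NIH/3T3 fibroblasts plus reporter T. cruzi. Medium: DMEM plus 2% FBS. Probe or stimulus: 5000 reporter trypomastigotes per well. Compound: single 50 nL compound addition per well in DMSO. Incubation: co-culture of at least 90 h after 3 h attachment. Detection: GalScreen β-gal luminescence, detergent lysis, 60 min. Evaluation: parasite load inhibition, %.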
Mdm2-MdmX inh: human Mdm2/MdmX binding inhibition; O15151+Q00987; SaOS-2 split-luciferase Mdm2/MdmX complementation, luminescence; inhibition, % at 8 µM; 330,000 tested, 3% active; AID 485346;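 active = inhibition of at least 50% at 8 µM in the primary screen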
Target sequence (O15151 whole entry, looked up): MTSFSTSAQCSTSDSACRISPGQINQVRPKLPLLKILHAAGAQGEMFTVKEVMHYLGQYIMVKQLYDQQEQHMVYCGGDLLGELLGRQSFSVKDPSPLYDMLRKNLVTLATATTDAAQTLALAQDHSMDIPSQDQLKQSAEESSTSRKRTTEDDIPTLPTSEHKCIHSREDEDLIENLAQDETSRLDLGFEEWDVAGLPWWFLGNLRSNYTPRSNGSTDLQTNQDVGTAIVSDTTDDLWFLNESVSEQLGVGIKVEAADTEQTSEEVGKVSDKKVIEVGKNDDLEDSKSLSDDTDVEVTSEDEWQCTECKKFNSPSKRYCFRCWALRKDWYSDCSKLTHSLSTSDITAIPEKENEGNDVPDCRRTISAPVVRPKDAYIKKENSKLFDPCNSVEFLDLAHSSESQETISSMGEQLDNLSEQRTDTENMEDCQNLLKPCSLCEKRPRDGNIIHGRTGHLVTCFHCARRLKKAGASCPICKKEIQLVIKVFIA
Target sequence (Q00987 whole entry, looked up): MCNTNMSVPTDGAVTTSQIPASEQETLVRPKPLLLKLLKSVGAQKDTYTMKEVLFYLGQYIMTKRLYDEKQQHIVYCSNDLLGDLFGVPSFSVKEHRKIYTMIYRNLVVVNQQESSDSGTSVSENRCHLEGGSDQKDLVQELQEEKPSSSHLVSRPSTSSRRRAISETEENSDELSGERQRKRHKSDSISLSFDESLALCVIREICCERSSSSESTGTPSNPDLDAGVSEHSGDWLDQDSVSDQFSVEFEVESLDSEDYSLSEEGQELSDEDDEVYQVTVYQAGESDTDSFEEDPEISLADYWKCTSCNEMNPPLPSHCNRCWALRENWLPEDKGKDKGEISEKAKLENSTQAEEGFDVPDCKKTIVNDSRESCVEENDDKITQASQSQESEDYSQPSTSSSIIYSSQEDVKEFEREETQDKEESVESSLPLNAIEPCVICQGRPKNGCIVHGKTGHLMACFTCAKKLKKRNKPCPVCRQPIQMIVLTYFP
Beta apoptosis: blocks beta cell apoptosis; AID 435005; INS-1E cytokine-induced death, ATP luminescence, 48 h; percent of positive-control rescue, neutral wells zero; protection from apoptosis, % (concentration not given with the values); 300,000 tested, 0.8% active;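 active = Every replicate reaches about 75%, or at least half do and their mean reaches it too, limit read from the data; inconclusive = At least half of replicates reach the limit but their mean does not; inactive = Under half of replicates reach the limit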;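 also: higher means more ATP so stronger rescue from cytokine killing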
Each line names hits and unclear results; the compound was inactive in the other large screens.

O=C(NCc1cccs1)c1cc(S(=O)(=O)N2CCOCC2)c(Cl)cc1Cl	none
COc1ccc(S(=O)(=O)Cc2ccc(C(=O)NCc3ccccc3)o2)cc1	none
O=C(O)COC(=O)C1C(c2ccccc2)C(C(=O)O)C1c1ccccc1 (configuration not stated)	none
CCCCC(=O)NC(=S)NNC(=O)c1ccc(OC)cc1	SKKanGAS inh 86
CCCCCCSc1cc(-c2nc3cnccn3c2NCc2ccccc2)ccc1OC	SKKanGAS inh 65 (no result: CSC inhib)
Cc1ccccc1C(=O)c1cccn1CC(=O)NCCC1=CCCCC1	none
Cc1ccc(-c2nc3cc(NS(=O)(=O)c4ccc(C)cc4)ccc3o2)cc1	SKKanGAS inh 85
CC(C)c1ccc(/C=N/NC(=O)c2ccccn2)cc1	CSC inhib inconclusive
O=C(Nc1ccc(OC(F)F)c(Cl)c1)Nc1ccc2c(c1)OCO2	CSC inhib 98
Oc1ccc(C=NC2CCCCC2)cc1	none (no result: Beta apoptosis)
COc1cc(CC(=O)OCC(=O)NC2CCCCC2C)cc(OC)c1OC (configuration not stated)	none (no result: Calb FLC, CSC inhib, SKKanGAS inh, T cruzi inh, Beta apoptosis)
COC(=O)c1c(NC(NC(=O)C(C)C)C(Cl)(Cl)Cl)sc2c1CCCC2 (configuration not stated)	SKKanGAS inh 58 (no result: CSC inhib)
CC(=O)Oc1ccc(C(=O)Nc2ccc(C3(C#N)CCCC3)cc2)cc1	CSC inhib 96
O=C(c1cc(COc2cccc3cnccc23)on1)N1CCCC(CCCO)C1 (configuration not stated)	Beta apoptosis 117
O=C1CC(C(=O)N2CCc3ccccc32)CN1c1cccc(C(F)(F)F)c1 (configuration not stated)	none (no result: Calb FLC, CSC inhib, SKKanGAS inh, T cruzi inh)
COc1cccc(/C=N/c2oc(-c3ccccc3)cc2C#N)c1O	none
CCCCCC(=O)NNC(=O)c1c(O)c2ccccc2n(CC)c1=O	SKKanGAS inh 94
CC1CCCCN1S(=O)(=O)c1ccc(C(=O)Nc2nnc(-c3ccccc3Cl)o2)cc1 (configuration not stated)	SKKanGAS inh 97 (no result: Beta apoptosis)
CC(C)c1ccc2oc(-c3ccc(NC(=O)c4ncn[nH]4)cc3)nc2c1	Calb FLC 88
Nc1ccc(Sc2ccc([N+](=O)[O-])cc2)cc1	Calb FLC 93.3
C#CCOc1ccc(C2C3=C(CCCC3=O)N(CC(=O)O)C3=C2C(=O)CCC3)cc1Br	none
Cc1cc(C)nc(SCC(=O)Nc2ccnc3ccccc23)n1	Beta apoptosis 101.6
Cc1ccc(-n2nc(C)c3onc(C)c3c2=O)cc1	none
CO/N=C/c1ccc(N2CCN(C(=O)c3ccc(C)cc3)CC2)c([N+](=O)[O-])c1	Calb FLC 109
O=C(COc1ccc([N+](=O)[O-])cc1)Nc1cc(S(=O)(=O)N2CCCCC2)ccc1N1CCCCC1	none
Cc1c(CCC(=O)O)c(=O)oc2c(C)c3occ(-c4ccc(Br)cc4)c3cc12	none
CC(C)(C)C(=O)CN1C2=NCCCN2c2ccccc21	none
O=C(CSc1nc(N2CCOCC2)nc(N2CCOCC2)n1)Nc1cccc(C(F)(F)F)c1	SKKanGAS inh 54 (no result: Beta apoptosis)
CCOC(=O)C1CCCN(C(=O)c2cccc(S(=O)(=O)N(Cc3ccccc3)c3ccccc3OC)c2)C1 (configuration not stated)	T cruzi inh 56
Cc1ccc(S(=O)(=O)Nc2cccc(C(=O)NCCCN3CCOCC3)c2)cc1F	none
COc1ccc(/C=C2\SC(=O)N(CC(=O)NNC(=O)c3ccccc3O)C2=O)cc1OC	Calb FLC 105
CCOC(=O)C(=O)Nc1nc(-c2ccc3c(c2)CCN3C(=O)C2CC2)c(C)s1	none
Nc1nc(-c2ccc(Cl)cc2)c(N=Nc2ccc(S(=O)(=O)N3CCOCC3)cc2)s1	T cruzi inh 59.1
Cc1ccc(S(=O)(=O)N(C)C)cc1NC(=O)C(C)OC(=O)c1cc[n+]([O-])cc1 (configuration not stated)	none (no result: Calb FLC, SKKanGAS inh, T cruzi inh)
CCOc1ccccc1CN1CCN(Cc2[nH]c3ccccc3c2C)CC1CCO (configuration not stated)	T cruzi inh 66
CC(=O)Nc1ccc(SC[C@H](c2ccccc2)N2CCN(CCc3ccccc3)CCC2=O)cc1	none
Cc1ccc2[nH]ccc(=O)c2c1	none
C[C@H](CO)N1C[C@H](C)[C@H](CN(C)CC2CCCCC2)Oc2ccc(NS(=O)(=O)c3ccc(F)cc3)cc2CC1=O	none (no result: Calb FLC, SKKanGAS inh, T cruzi inh)
Cc1cc(NC(=O)CSc2ccccc2)no1	none
O=C(Nc1ccc(Br)cc1)c1cccc(-n2cnnn2)c1	none
COc1ccc(-c2coc3c(C)c4oc(=O)c(CCC(=O)O)c(C)c4cc23)cc1	SKKanGAS inh 53 (no result: CSC inhib, Beta apoptosis)
Cc1ccc2nc(N/N=C/c3ccccc3F)nc(-c3ccccc3)c2c1	SKKanGAS inh 106
Cn1c(=O)n(C)c2cc(NC(=O)COc3ccccc3)ccc21	none
Cc1cc(OC(=O)c2cccc(Br)c2)c([N+](=O)[O-])c(=O)[nH]1	none
O=C(Nc1nnc(-c2ccccc2)o1)c1cccc(N2C(=O)CCC2=O)c1	Calb FLC 100.0 (no result: Beta apoptosis)
COc1ccc(CN2CCN(Cc3cccc4nonc34)CC2CCO)c(C)c1C (configuration not stated)	T cruzi inh 66
COc1ccc(/C=C/C(=O)NC(=S)NNC(=O)c2cccnc2)cc1	SKKanGAS inh 60
CCCCCCn1c(=O)[nH]c2c(c1=O)CCC2	none
CN(C)CCCN(C(=O)/C=C/c1cccs1)c1nc2c(F)cccc2s1	Calb FLC inconclusive, T cruzi inh 56 (no result: CSC inhib, Mdm2-MdmX inh, Beta apoptosis)
COc1nc(N2CCCC2)nc(-n2nnc(C(C)=O)c2C)n1	none
CC(/C=C1\SC(=S)N(CCC(=O)Nc2cccc(C(=O)O)c2)C1=O)=C\c1ccccc1	SKKanGAS inh 112 (no result: CSC inhib)
CC(C)Cc1ccc(CN2CCC(n3nccc3NC(=O)C3CCCC3)CC2)cc1	T cruzi inh 59.0
COc1ccc(-c2cn(Cc3ccc4ccccc4c3)nn2)cc1	none
Cc1ccc(NNC(=O)c2c(C)noc2C)cc1Cl	CSC inhib 98
COc1ccc(C(=O)NCC(=O)OCC(=O)NC2CCCCCC2)cc1OC	none (no result: Calb FLC, SKKanGAS inh, T cruzi inh)
O=C1c2cccc3cccc(c23)C(=O)N1c1nccs1	none (no result: CSC inhib, T cruzi inh)
Cc1cccc(-n2c(SCc3cc(=O)n4ccsc4n3)nc3ccccc32)c1	Calb FLC 114, T cruzi inh 62 (no result: CSC inhib)
CCc1ccc(/C=C2/SC(=S)N(CCCC(=O)Nc3ccccc3C(=O)O)C2=O)cc1	Calb FLC 86, SKKanGAS inh 52
COc1cc(OC)cc(C(=O)Nc2ccc(Nc3ccccc3)cc2)c1	CSC inhib 88
O=C(NCC1CC1)c1cc([N+](=O)[O-])cc([N+](=O)[O-])c1	T cruzi inh 61
CN1CCN(c2ccc(S(=O)(=O)N3CCCCC3)cc2NC(=O)CSCc2ccccc2)CC1	T cruzi inh 67

Screening data: PubChem, several laboratories
